Assay results from ChEMBL document CHEMBL3272177, “Hypolipidemic alkoxybenzoic acids” (1976).

How the values were obtained:
Design in all cases: scale not given: the % may be the effect or the level left
Rattus norvegicus [1] = organism: Rattus norvegicus; assay: Reduction in triglyceride level in CFE rat […] at 0.025% of diet treated through diet for 6 days relative to control; type: functional, Serum
Method in brief: (§1)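 Compound dissolved in methanol-chloroform (1:3 v/v), mixed into ground rat chow at 0.1, 0.05 or 0.025% (w/w), and solvent evaporated; controls received solvent-treated chow. Rats fed ad libitum with water for 6 days, then killed fed and bled. Serum sterols and triglycerides measured by autoanalyzer. Values given as percent of control, mean ± SE; significance by Student's t test.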

Rattus norvegicus [2] = organism: Rattus norvegicus; assay: Reduction in sterol level in CFE rat […] in serum at 0.05% of diet treated through diet for 6 days relative to control; type: functional; method in brief: as §1
Rattus norvegicus [3] = organism: Rattus norvegicus; assay: Reduction in sterol level in CFE rat […] at 0.025% of diet treated through diet for 6 days relative to control; type: functional, Serum; method in brief: as §1
Rattus norvegicus [4] = organism: Rattus norvegicus; assay: Reduction in triglyceride level in CFE rat […] in serum at 0.1% of diet treated through diet for 6 days relative to control; type: functional; method in brief: as §1
Rattus norvegicus [5] = organism: Rattus norvegicus; assay: Reduction in triglyceride level in CFE rat […] in serum at 0.05% of diet treated through diet for 6 days relative to control; type: functional; method in brief: as §1
Rattus norvegicus [6] = organism: Rattus norvegicus; assay: Reduction in sterol level in CFE rat […] in serum at 0.1% of diet treated through diet for 6 days relative to control; type: functional; method in brief: as §1

Row | Structure (SMILES) | Activity (Rattus norvegicus [1]) [%] | Activity (Rattus norvegicus [2]) [%] | Activity (Rattus norvegicus [3]) [%] | Activity (Rattus norvegicus [4]) [%] | Activity (Rattus norvegicus [5]) [%] | Activity (Rattus norvegicus [6]) [%]
1 | C=CCCCCCCCCCOc1ccc(C(=O)OC)cc1 | 65 | 94 | 97 | 58 | 52 | 90
2 | CCCCCCCC/C=C/CCCCCCCCOc1ccc(C(=O)OC)cc1 | 73 | 102 | 102 | 46 | 86 | 104
3 | CCCCCCCCCCCC(Cl)CCOc1ccc(C(=O)OC)cc1 (stereo not drawn) | 80 | 87 | 100 | 45 | 53 | 84
4 | CCCCCCCCCCCC(CCOc1ccc(C(=O)OC)cc1)SC(C)=O (stereo not drawn) | 83 | 89 | 94 | 59 | 70 | 81
5 | COC(=O)c1ccc(OCCCCCCCCCCCO)cc1 | 140 | 94 | 94 | 72 | 86 | 92
6 | COC(=O)c1ccc(OCCCCCCCCCCCCCCCO)cc1 | 98 | 98 | 96 | 89 | 104 | 93
7 | COC(=O)c1ccc(OCCCCCCCCCCCOS(C)(=O)=O)cc1 | 79 | 105 | 105 | 72 | 81 | 91
8 | COCCCCCCCCCCCOc1ccc(C(=O)OC)cc1 | 77 | 96 | 93 | 36 | 69 | 104
9 | COC(=O)c1ccc(OCCCCCCCCCCCSC(C)=O)cc1 | 66 | 98 | 106 | 63 | 88 | 113
10 | CCSCCCCCCCCCCCOc1ccc(C(=O)OC)cc1 | 71 | 100 | 110 | 65 | 74 | 100
11 | CCCCSCCCCCCCCCCCOc1ccc(C(=O)OC)cc1 | 87 | 92 | 100 | 69 | 62 | 96
12 | COC(=O)c1ccc(OCCCCCCCCCCCSCc2ccccc2)cc1 | 64 | 85 | 91 | 58 | 49 | 87
13 | COC(=O)c1ccc(OCCCCCCCCCCCSC#N)cc1 | 80 | 102 | 102 | 145 | 94 | 160
14 | COC(=O)c1ccc(OCCCCCCCCCCCCl)cc1 | 94 | 108 | 110 | 41 | 81 | 102
15 | CCCCNCCCCCCCCCCCOc1ccc(C(=O)OC)cc1 | 104 | 95 | 102 | 114 | 88 | 96
16 | CCCCNCCCCCCCCCCCOc1ccc(C(=O)OC)cc1.Cl | 87 | 96 | 100 | 66 | 71 | 89

Row | Structure (SMILES) | Activity (Rattus norvegicus [1]) [%] | Activity (Rattus norvegicus [2]) [%] | Activity (Rattus norvegicus [3]) [%] | Activity (Rattus norvegicus [4]) [%] | Activity (Rattus norvegicus [5]) [%] | Activity (Rattus norvegicus [6]) [%]
17 | CCCCNC(=O)CCCCCCCCCCOc1ccc(C(=O)OC)cc1 | 95 | 100 | 99 | 81 | 97 | 96
18 | CCCCCCCCCCCCCCCCOc1ccc(C(=O)OC2CCN(C)CC2)cc1 | 100 | 87 | 85 | 117 | 110 | 96
19 | CCCCCCCCCCC/C=C/CCCOc1ccc(C(=O)OC)cc1 | 72 | 73 | 68 | 68 | 57 | 75
20 | CCCCCCCCCCCCC/C=C\COc1ccc(C(=O)OC)cc1 | 96 | 83 | 89 | 89 | 83 | 82
21 | CCCCCCCCCCCCCC#CCOc1ccc(C(=O)OC)cc1 | 78 | 83 | 89 | 57 | 66 | 89
22 | COC(=O)c1ccc(OCC(=O)C23CC4CC(CC(C4)C2)C3)cc1 | 88 | 96 | 97 | 100 | 82 | 89
23 | COC(=O)c1ccc(OCC2(C34CC5CC(CC(C5)C3)C4)SCCS2)cc1 | 94 | 89 | 94 | 112 | 83 | 93
24 | CCCCCCCCCCCC(=O)CCOc1ccc(C(=O)OC)cc1 | 78 | 93 | 100 | 61 | 61 | 81
25 | CCCCCCCCCCC/C(CCOc1ccc(C(=O)OC)cc1)=N/O | 53 | 67 | 74 | 32 | 43 | 64
26 | CCCCCCCCCCCC1OC1CCCOc1ccc(C(=O)OC)cc1 (stereo not drawn) | 74 | 89 | 103 | 65 | 64 | 84
27 | CCCCCCCCCCCCCCCCOc1ccc(C(=O)O)cc1Cl | 69 | 97 | 108 | 75 | 87 | 103
28 | CCCCCCCCCCCCCCCCOc1c(Br)cc(C(=O)OC)cc1Br | 96 | 94 | 94 | 88 | 103 | 82
29 | CCCCCCCCCCCCCCCCOc1c(Br)cc(C(=O)OC)cc1[N+](=O)[O-] | 113 | 93 | 93 | 95 | 101 | 97
30 | CCCCCCCCCCCC(CCOc1ccc(C(=O)OC)cc1)OS(=O)(=O)c1ccc(C)cc1 (stereo not drawn) | 91 | 103 | 102 | 86 | 91 | 98
31 | CCCCCCCCCCCCCCC(C)(CC)Oc1ccc(C(=O)O)cc1 (stereo not drawn) | 94 |  | 100 | 94 |  | 102
32 | CCCCCCCCCCCC(O)C(O)CCCOc1ccc(C(=O)O)cc1 (stereo not drawn) |  | 86 |  | 55 | 60 | 83
